Experimental data as given in ChEMBL document CHEMBL1125114, “Cardiotonic agents. 6. Histamine analogues as potential cardiovascular selective H2 agonists” (J Med Chem, 1990).
“And” between values parts separate entries of the source, which are not always exact repeats. Identical values can stand only once. The source made the active and inactive calls. The calls are words filed in the database; no cut-off is given here.

Legend:
Mustela putorius furo [1] = species on record: Mustela putorius furo; assay: In vitro inotropy blocking studies in ferret papillary muscle in the presence of 10 uM cimetidine; NB-Not Blocked; assay type: functional, tissue-based; conditions: Muscle tissue
Procedure, shortened: (§1)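 Ferret papillary muscle dose-response repeated in the presence of antagonist (cimetidine). A rise of at least 1 order of magnitude in the measured C20 was scored as a blocked inotropic response.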

Mustela putorius furo [2] = species on record: Mustela putorius furo; assay: In vitro inotropy blocking studies in ferret papillary muscle in the presence of 100 uM nadolol; B-Blocked; assay type: functional, tissue-based; conditions: Muscle tissue
Procedure, shortened: (§2)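 Ferret papillary muscle dose-response repeated in the presence of 100 μM nadolol. A rise of at least 1 order of magnitude in the measured C20 was scored as a blocked inotropic response.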

Mustela putorius furo [3] = species on record: Mustela putorius furo; assay: (§3) In vitro inotropy blocking studies in ferret papillary muscle in the presence of 10 uM cimetidine; B-Blocked; assay type: functional, tissue-based; conditions: Muscle tissue
Mustela putorius furo [4] = species on record: Mustela putorius furo; assay: (§4) In vitro inotropy blocking studies in ferret papillary muscle in the presence of 100 uM nadolol; NB-Not Blocked; assay type: functional, tissue-based; conditions: Muscle tissue
Procedure, shortened: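 Ferret papillary muscle inotropic dose-response curves repeated in the presence of each antagonist (nadolol at 100 μM). A rise in C20 of at least one order of magnitude was scored as a blocked response.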

[5] = Concentration which gives 20% increase in the force contraction in ferret papillary muscle; assay type: functional, Mustela putorius furo, Muscle tissue
Procedure, shortened: (§5)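 Isolated ferret papillary muscle, force of contraction recorded over a dose-response range. C20 = concentration giving a 20% increase in contractile force. Single experiments reported individually; with three or more runs, mean and range given.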

Cavia porcellus [6] = species on record: Cavia porcellus; assay: Chronotropic effect of histamine at 5 ug/mL in guinea pig atrium; assay type: functional, Cardiac atrium
Procedure, shortened: (§6)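 Spontaneously beating guinea pig right atria. Value is the concentration giving 50% of the chronotropic effect of histamine at 5 μg/mL, taken from dose-response curves. Reported as mean ± SEM of three separate dose-response determinations. Response sensitivity checked with cimetidine.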

Cavia porcellus [7] = species on record: Cavia porcellus; assay: Contractile response of histamine at 0.5 ug/mL in guinea pig ileum; assay type: functional; conditions: Cavia porcellus, Ileum; read-out: EC50
Procedure, shortened: (§7)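 Isolated guinea pig ileum, H1 activity. Value is the concentration giving 50% of the contractile response of histamine at 0.5 μg/mL, taken from dose-response curves. Reported as mean ± SEM of three separate dose-response determinations. Response sensitivity checked with mepyramine.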

Cavia porcellus [8] = assay: In vivo percent change in airway overflow in guinea pig was determined at a dose of 30 mg/kg/h; assay type: functional
Cavia porcellus [9] = assay: In vivo percent change in heart rate in guinea pig was determined at a dose of 30 mg/kg/h; assay type: functional
Procedure, shortened: (§8)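 Pentobarbital-anesthetized guinea pigs with stomach ligated to contain gastric fluid. After 30 min stabilization, blood pressure, heart rate, LVEDP and LV dP/dtmax were recorded at 1-min intervals. Compound given by iv infusion for 60 min, then monitored 10 min more. Gastric contents were titrated against 0.1 N NaOH. Value is the average maximum % change from control in the 10 min after infusion, mean ± SEM.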

Cavia porcellus [10] = assay: In vivo percent change in total acid secretion in guinea pig was determined at a dose of 30 mg/kg/h; assay type: functional; procedure, shortened: as §8
Rattus norvegicus [11] = assay: In vivo effect on gastric acid secretion in rat was determined after subcutaneous administration; NC-No change; assay type: functional, organism-based; conditions: Stomach
Procedure, shortened: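 Rats, subcutaneous dosing, gastric acid secretion stimulation. ED50 is the dose giving a 50% increase in acid secretion over control. Reported as mean ± SEM of three separate dose-response determinations.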

[12] = dP/dt value of the compound; assay type: functional; design: unit not given here
Mustela putorius furo [13] = species on record: Mustela putorius furo; assay: Concentration of compound which gives 20% increase in the force contraction in ferret papillary muscle; NR-Not reached; assay type: functional, tissue-based; conditions: Muscle tissue; procedure, shortened: as §5
Mustela putorius furo [14] = species on record: Mustela putorius furo; assay: as §3; assay type: functional, tissue-based; conditions: Muscle tissue; procedure, shortened: as §1; remark: listed apart in the source
Mustela putorius furo [15] = species on record: Mustela putorius furo; assay: as §4; assay type: functional, tissue-based; conditions: Muscle tissue; procedure, shortened: as §2; remark: listed apart in the source
[16] = Concentration of compound which gives 20% increase in the force contraction in ferret papillary muscle.; assay type: functional, Mustela putorius furo, Muscle tissue
Procedure, shortened: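 Ferret papillary muscle force of contraction. C20 is the concentration giving a 20% increase in force. Values come from individual experiments; where three or more runs were done, the mean and range are given. NR means not reached.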

Cavia porcellus [17] = assay: In vivo percent change airway overflow in guinea pig was determined at a dose of 75 mg/kg/h; assay type: functional
Cavia porcellus [18] = assay: In vivo percent change in heart rate in guinea pig was determined at a dose of 75 mg/kg/h; assay type: functional; procedure, shortened: as §8
Cavia porcellus [19] = assay: In vivo percent change in mean arterial pressure in guinea pig was determined at a dose of 75 mg/kg/h; assay type: functional, Artery; procedure, shortened: as §8
Cavia porcellus [20] = assay: In vivo percent change total acid secretion in guinea pig was determined at a dose of 75 mg/kg/h; assay type: functional; procedure, shortened: as §8
Rattus norvegicus [21] = assay: In vivo effect on gastric acid secretion in rat was determined after subcutaneous administration; assay type: functional; conditions: Stomach, sc
Procedure, shortened: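 Rats, subcutaneous dosing, gastric acid secretion measured by the method of Hagiwara and co-workers. ED50 = dose giving a 50% increase in acid secretion over control. Mean ± SEM of three separate dose-response determinations.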

[22] = dp/dt value of the compound; assay type: functional; procedure, shortened: as §8
Cavia porcellus [23] = species on record: Cavia porcellus; assay: In vitro chronotropic effect of histamine at 5 ug/mL in guinea pig atrium; assay type: functional; conditions: Cardiac atrium; procedure, shortened: as §6
Cavia porcellus [24] = species on record: Cavia porcellus; assay: In vitro contractile response of histamine at 0.5 ug/mL in guinea pig ileum; assay type: functional; procedure, shortened: as §7
Cavia porcellus [25] = assay: In vivo percent change in airway overflow in guinea pig was determined at a dose of 1 mg/kg/h; assay type: functional
Cavia porcellus [26] = assay: In vivo percent change in heart rate in guinea pig was determined at a dose of 1 mg/kg/h; assay type: functional
Cavia porcellus [27] = assay: In vivo percent change in mean arterial pressure in guinea pig was determined at a dose of 1 mg/kg/h; assay type: functional, Artery
Cavia porcellus [28] = assay: In vivo percent change in total acid secretion in guinea pig was determined at a dose of 1 mg/kg/h; assay type: functional

Structure (SMILES): CN(CC/C=C/c1ccccc1)CCc1c[nH]cn1
- Activity (Mustela putorius furo [1]): Not blocked
- Activity (Mustela putorius furo [2]): Blocked

Structure (SMILES): NC(C/C=C/c1ccccc1)Cc1c[nH]cn1 (centres undefined)
- Activity (Mustela putorius furo [3]): Blocked
- Activity (Mustela putorius furo [4]): Not blocked
- C20 [5]: 13 uM l-1
- EC50 (Cavia porcellus [6]): 184 uM l-1
- EC50 (Cavia porcellus [7]): 7.23 µM
- Change (Cavia porcellus [8]): 45%
- Change (Cavia porcellus [9]): 5%
- Change (Cavia porcellus [10]): 169%
- ED50 (Rattus norvegicus [11]): inactive
- dP/dt [12]: 68

Structure (SMILES): CC(CCc1ccc(O)cc1)NCCc1c[nH]cn1 (centres undefined)
- Activity (Mustela putorius furo [1]): Not blocked
- Activity (Mustela putorius furo [2]): Blocked
- C20 [5]: 2 uM l-1 and 5 uM l-1

Structure (SMILES): CCN(CCc1c[nH]cn1)C(C)CCc1ccc(O)cc1 (centres undefined)
- Activity (Mustela putorius furo [3]): Blocked
- Activity (Mustela putorius furo [2]): Blocked
- C20 [5]: 4 uM l-1 and 6 uM l-1

Structure (SMILES): CCCN(CCc1c[nH]cn1)C(C)CCc1ccc(O)cc1 (centres undefined)
- Activity (Mustela putorius furo [3]): Blocked
- Activity (Mustela putorius furo [2]): Blocked
- C20 [5]: 4.9 uM l-1

Structure (SMILES): Cc1[nH]cnc1CCNCCN
- C20 (Mustela putorius furo [13]): Not reached

Structure (SMILES): Cc1[nH]cnc1CCNCCNC(=O)c1ccncc1
- C20 (Mustela putorius furo [13]): Not reached

Structure (SMILES): Cc1[nH]cnc1CCNCCNC(=O)c1ccccc1
- C20 [5]: 27 uM l-1

Structure (SMILES): c1coc(CNCCc2c[nH]cn2)c1
- Activity (Mustela putorius furo [2]): Blocked
- C20 [5]: 27 uM l-1

Structure (SMILES): CCCCCCCNCCc1c[nH]cn1
- Activity (Mustela putorius furo [14]): Blocked
- Activity (Mustela putorius furo [15]): Not blocked
- C20 [16]: 1 uM l-1
- EC50 (Cavia porcellus [6]; Cavia porcellus, Cardiac atrium, read-out: EC50): 71 µM
- EC50 (Cavia porcellus [7]): 7.88 µM
- Change (Cavia porcellus [17]): 150%
- Change (Cavia porcellus [18]): 14%
- Change (Cavia porcellus [19]): 15%
- Change (Cavia porcellus [20]): 220%
- ED50 (Rattus norvegicus [21]): 10.7 mg/kg
- dP/dt [22]: 155

Structure (SMILES): O=C(c1ccccc1)N1CCC(NCCc2c[nH]cn2)CC1
- C20 [5]: >27 uM l-1

Structure (SMILES): Cc1[nH]cnc1CCNCCNC(=O)c1ccc(NS(C)(=O)=O)cc1
- C20 [5]: 20 uM l-1 and 40 uM l-1

Structure (SMILES): CN(C)CCCSC(=N)N [DIMAPRIT]
- Activity (Mustela putorius furo [3]): Blocked
- Activity (Mustela putorius furo [4]): Not blocked
- EC50 (Cavia porcellus [23]): 4.6 µM
- EC50 (Cavia porcellus [24]): 10.4 µM
- Change (Cavia porcellus [25]): 11%
- Change (Cavia porcellus [26]): 19%
- Change (Cavia porcellus [27]): -25%
- Change (Cavia porcellus [28]): 91%
- ED50 (Rattus norvegicus [21]): 3.1 mg/kg
- dP/dt [12]: 93
